The values that follow come from ChEMBL document CHEMBL4118021, “Studies of TAK1-centered polypharmacology with novel covalent TAK1 inhibitors” (Bioorg Med Chem, 2017).

Test [1] concerns the target Jupiter microtubule associated homolog 2 (Homo sapiens) (UniProt Q9H910). Put plainly: Binding affinity to HN1L in human NCI-H358 cells at 1 uM by mass spectrometry based pull down assay. The format is cell-based.
In test [2] the target is Ribosomal protein S6 kinase alpha-3 (Homo sapiens) (UniProt P51812). Put plainly: Binding affinity to RPS6KA3 in human NCI-H23 cells at 1 uM by mass spectrometry based pull down assay. The format is cell-based.
Ribosomal protein S6 kinase alpha-3 (Homo sapiens), sequence (P51812 whole entry): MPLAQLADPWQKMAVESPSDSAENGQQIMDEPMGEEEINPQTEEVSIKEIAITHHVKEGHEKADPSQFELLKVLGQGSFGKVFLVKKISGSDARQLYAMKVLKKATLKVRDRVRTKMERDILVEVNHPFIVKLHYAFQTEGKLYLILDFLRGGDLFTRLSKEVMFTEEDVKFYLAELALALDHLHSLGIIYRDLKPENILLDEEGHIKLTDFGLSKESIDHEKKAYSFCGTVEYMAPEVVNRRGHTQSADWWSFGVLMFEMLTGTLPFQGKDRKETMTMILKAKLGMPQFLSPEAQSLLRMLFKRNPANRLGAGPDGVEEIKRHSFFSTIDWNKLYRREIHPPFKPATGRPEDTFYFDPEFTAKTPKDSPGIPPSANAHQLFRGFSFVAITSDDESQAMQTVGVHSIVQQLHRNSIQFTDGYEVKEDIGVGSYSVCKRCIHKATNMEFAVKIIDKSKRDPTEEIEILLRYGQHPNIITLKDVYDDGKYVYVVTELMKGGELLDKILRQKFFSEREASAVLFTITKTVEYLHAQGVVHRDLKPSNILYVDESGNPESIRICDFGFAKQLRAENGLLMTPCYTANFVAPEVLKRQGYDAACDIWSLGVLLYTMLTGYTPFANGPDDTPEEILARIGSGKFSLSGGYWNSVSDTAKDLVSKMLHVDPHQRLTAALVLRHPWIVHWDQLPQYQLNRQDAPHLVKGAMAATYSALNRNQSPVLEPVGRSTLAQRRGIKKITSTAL
Test [3] has as its target Aminoacyl tRNA synthase complex-interacting multifunctional protein 1 (Homo sapiens) (UniProt Q12904). Put plainly: Binding affinity to AIMP1 in human NCI-H358 cells at 1 uM by mass spectrometry based pull down assay. The format is cell-based. A digest of the protocol: (§1)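 NCI-H23 or NCI-H358 cells were grown and lysed. Lysates were incubated overnight at 4 °C with 1 μM biotinylated covalent probe or DMSO, then pulled down on streptavidin beads. Proteins were run on polyacrylamide gels and stained with Coomassie. Bands were excised, digested and identified by mass spectrometry.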

Test [4] has as its target X antigen family member 1 (Homo sapiens) (UniProt Q9HD64). Put plainly: Binding affinity to XAGE1B in human NCI-H23 cells at 1 uM by mass spectrometry based pull down assay. The format is cell-based.
For test [5], the target named is Calponin-2 (Homo sapiens) (UniProt Q99439). Put plainly: Binding affinity to CNN2 in human NCI-H23 cells at 1 uM by mass spectrometry based pull down assay. The format is cell-based.
The target of test [6] is Probable ATP-dependent RNA helicase DDX17 (Homo sapiens) (UniProt Q92841). Put plainly: Binding affinity to DDX17 in human NCI-H23 cells at 1 uM by mass spectrometry based pull down assay. The format is cell-based.
The target of test [7] is Inosine-5'-monophosphate dehydrogenase 2 (Homo sapiens) (UniProt P12268). Put plainly: Binding affinity to IMPDH2 in human NCI-H23 cells at 1 uM by mass spectrometry based pull down assay. It counts as cell-based.
Test [8] concerns the target Signal recognition particle 19 kDa protein (Homo sapiens) (UniProt P09132). Put plainly: Binding affinity to SRP19 in human NCI-H23 cells at 1 uM by mass spectrometry based pull down assay. It counts as cell-based.
The target in test [9] is Leucine-rich repeat flightless-interacting protein 1 (Homo sapiens) (UniProt Q32MZ4). Put plainly: Binding affinity to LRRFIP1 in human NCI-H358 cells at 1 uM by mass spectrometry based pull down assay. The format is cell-based.
The target in test [10] is Ubiquitin-associated protein 2-like (Homo sapiens) (UniProt Q14157). Put plainly: Binding affinity to UBAP2L in human NCI-H358 cells at 1 uM by mass spectrometry based pull down assay. It counts as cell-based.
Ubiquitin-associated protein 2-like (Homo sapiens), sequence (Q14157 whole entry): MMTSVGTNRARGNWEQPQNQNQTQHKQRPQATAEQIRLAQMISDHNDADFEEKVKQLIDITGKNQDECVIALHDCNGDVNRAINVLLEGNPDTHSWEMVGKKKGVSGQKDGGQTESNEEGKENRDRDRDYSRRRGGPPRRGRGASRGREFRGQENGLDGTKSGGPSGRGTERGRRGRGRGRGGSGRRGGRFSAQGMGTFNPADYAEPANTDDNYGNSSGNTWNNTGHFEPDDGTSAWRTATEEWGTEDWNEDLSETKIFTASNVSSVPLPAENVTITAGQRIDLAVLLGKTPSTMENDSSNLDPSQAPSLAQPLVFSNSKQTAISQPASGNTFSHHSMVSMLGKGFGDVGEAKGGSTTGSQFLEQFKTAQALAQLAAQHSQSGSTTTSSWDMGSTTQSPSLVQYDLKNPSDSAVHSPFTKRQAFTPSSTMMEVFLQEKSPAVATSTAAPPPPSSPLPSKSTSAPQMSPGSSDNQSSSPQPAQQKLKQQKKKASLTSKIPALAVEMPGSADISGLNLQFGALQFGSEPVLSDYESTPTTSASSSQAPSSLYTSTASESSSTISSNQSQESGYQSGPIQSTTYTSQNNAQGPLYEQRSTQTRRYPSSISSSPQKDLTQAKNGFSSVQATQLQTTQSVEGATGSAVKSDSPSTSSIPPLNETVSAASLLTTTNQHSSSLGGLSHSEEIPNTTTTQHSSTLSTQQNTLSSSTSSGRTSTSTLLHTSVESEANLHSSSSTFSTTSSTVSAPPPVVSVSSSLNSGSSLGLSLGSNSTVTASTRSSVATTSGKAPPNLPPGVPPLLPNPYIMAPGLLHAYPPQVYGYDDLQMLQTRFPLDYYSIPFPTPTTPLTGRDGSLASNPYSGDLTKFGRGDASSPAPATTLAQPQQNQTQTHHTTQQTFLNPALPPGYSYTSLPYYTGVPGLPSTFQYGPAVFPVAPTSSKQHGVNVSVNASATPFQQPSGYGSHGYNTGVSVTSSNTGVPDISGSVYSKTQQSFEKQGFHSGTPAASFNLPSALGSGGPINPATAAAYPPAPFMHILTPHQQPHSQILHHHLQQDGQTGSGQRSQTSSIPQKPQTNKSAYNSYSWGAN
Test [11] has as its target Ketosamine-3-kinase (Homo sapiens) (UniProt Q9HA64). Put plainly: Binding affinity to FN3KRP in human NCI-H358 cells at 1 uM by mass spectrometry based pull down assay. The format is cell-based.
In test [12] the target is Thioredoxin-dependent peroxide reductase, mitochondrial (Homo sapiens) (UniProt P30048). Put plainly: Binding affinity to PRDX3 in human NCI-H23 cells at 1 uM by mass spectrometry based pull down assay. The format is cell-based.
Test [13] has as its target E3 ubiquitin-protein ligase UBR4 (Homo sapiens) (UniProt Q5T4S7). Put plainly: Binding affinity to UBR4 in human NCI-H358 cells at 1 uM by mass spectrometry based pull down assay. It counts as cell-based.
Test [14] relates to NCI-H23. Put plainly: Binding affinity to PSMA3 in human NCI-H23 cells at 1 uM by mass spectrometry based pull down assay. It counts as cell-based.
Test [15] deals with Lactoylglutathione lyase (Homo sapiens) (UniProt Q04760). Put plainly: Binding affinity to GLO1 in human NCI-H23 cells at 1 uM by mass spectrometry based pull down assay. It counts as cell-based.
Test [16] concerns the target ADP-ribosylation factor-like protein 8B (Homo sapiens) (UniProt Q9NVJ2). Put plainly: Binding affinity to ARL8B in human NCI-H358 cells at 1 uM by mass spectrometry based pull down assay. It counts as cell-based.
The target in test [17] is T-complex protein 1 subunit theta (Homo sapiens) (UniProt P50990). Put plainly: Binding affinity to CCT8 in human NCI-H23 cells at 1 uM by mass spectrometry based pull down assay. It counts as cell-based.
T-complex protein 1 subunit theta (Homo sapiens), sequence (P50990 whole entry, one chain of several): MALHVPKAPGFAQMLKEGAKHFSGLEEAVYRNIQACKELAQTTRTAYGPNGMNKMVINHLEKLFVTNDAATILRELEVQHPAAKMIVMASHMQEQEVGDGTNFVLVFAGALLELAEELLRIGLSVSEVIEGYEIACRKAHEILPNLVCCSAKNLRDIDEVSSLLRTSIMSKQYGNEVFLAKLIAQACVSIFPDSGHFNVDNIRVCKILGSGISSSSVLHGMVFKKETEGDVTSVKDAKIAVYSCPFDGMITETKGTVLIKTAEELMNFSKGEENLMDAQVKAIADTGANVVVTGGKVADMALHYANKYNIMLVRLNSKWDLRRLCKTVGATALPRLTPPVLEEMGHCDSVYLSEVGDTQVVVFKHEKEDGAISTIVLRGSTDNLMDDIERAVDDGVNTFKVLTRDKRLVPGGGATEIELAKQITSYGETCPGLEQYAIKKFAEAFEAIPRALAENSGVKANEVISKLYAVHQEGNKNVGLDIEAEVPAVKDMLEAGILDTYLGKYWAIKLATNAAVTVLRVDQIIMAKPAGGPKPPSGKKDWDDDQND
The target in test [18] is Proteasome activator complex subunit 1 (Homo sapiens) (UniProt Q06323). Put plainly: Binding affinity to PSME1 in human NCI-H23 cells at 1 uM by mass spectrometry based pull down assay. It counts as cell-based.
For test [19], the target named is Clustered mitochondria protein homolog (Homo sapiens) (UniProt O75153). Put plainly: Binding affinity to CLUH in human NCI-H23 cells at 1 uM by mass spectrometry based pull down assay. It counts as cell-based.
Test [20] deals with Aldehyde dehydrogenase X, mitochondrial (Homo sapiens) (UniProt P30837). Put plainly: Binding affinity to ALDH1B1 in human NCI-H358 cells at 1 uM by mass spectrometry based pull down assay. The format is cell-based. A digest of the protocol:
as §1

For test [21], the target named is Mitogen-activated protein kinase kinase kinase 20 (Homo sapiens) (UniProt Q9NYL2). Put plainly: Binding affinity to ZAK in human NCI-H23 cells at 1 uM by mass spectrometry based pull down assay. It counts as cell-based.
Test [22] has as its target V-type proton ATPase subunit B, brain isoform (Homo sapiens) (UniProt P21281). Put plainly: Binding affinity to ATP6V1B2 in human NCI-H23 cells at 1 uM by mass spectrometry based pull down assay. It counts as cell-based.
For test [23], the target named is Bifunctional glutamate/proline--tRNA ligase (Homo sapiens) (UniProt P07814). Put plainly: Binding affinity to EPRS in human NCI-H23 cells at 1 uM by mass spectrometry based pull down assay. The format is cell-based.
Test [24] deals with Signal recognition particle receptor subunit beta (Homo sapiens) (UniProt Q9Y5M8). Put plainly: Binding affinity to SRPRB in human NCI-H358 cells at 1 uM by mass spectrometry based pull down assay. The format is cell-based.
In test [25] the target is Pigment epithelium-derived factor (Homo sapiens) (UniProt P36955). Put plainly: Binding affinity to SERPINF1 in human NCI-H23 cells at 1 uM by mass spectrometry based pull down assay. It counts as cell-based.
The target in another test is Gelsolin (Homo sapiens) (UniProt P06396). Put plainly: Binding affinity to GSN in human NCI-H358 cells at 1 uM by mass spectrometry based pull down assay. It counts as cell-based.
The target of test [26] is Ribosomal protein S6 kinase alpha-6 (Homo sapiens) (UniProt Q9UK32). Put plainly: Inhibition of human RSK4 (1 to 397 residues) expressed in mammalian expression system assessed as enzyme activity at 1 uM by KINOMEScan assay relative to control. Also noted: scale not given: the % may be the effect or the level left. The gist of the method: (§2)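 In vitro ATP-site competition binding assay across a panel of 456 kinases, with compound tested at 1 and 10 μM.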

Test [27] deals with NCI-H23. Put plainly: Antiproliferative activity against human NCI-H23 cells harboring KRAS G12C mutant at. It counts as functional, cell-based.
In test [28] the target is Receptor-type tyrosine-protein kinase FLT3 (Homo sapiens) (UniProt P36888). Put plainly: Inhibition of human FLT3 (592 to 969 residues) expressed in bacterial expression system assessed as enzyme activity at 1 uM by KINOMEScan assay relative to control. Also noted: scale not given: the % may be the effect or the level left. The gist of the method: as §2
For test [29], the target named is Activated CDC42 kinase 1 (Homo sapiens) (UniProt Q07912). Put plainly: Inhibition of ACK in human SKCO1 cells at 1 uM after 4 hrs using biotin labeled TVSVAVKCLKPDVLSQPEAMDDFIR probe by mass-spectrometric analysis relative to control. It counts as cell-based.
Activated CDC42 kinase 1 (Homo sapiens), sequence (Q07912 whole entry, looked up): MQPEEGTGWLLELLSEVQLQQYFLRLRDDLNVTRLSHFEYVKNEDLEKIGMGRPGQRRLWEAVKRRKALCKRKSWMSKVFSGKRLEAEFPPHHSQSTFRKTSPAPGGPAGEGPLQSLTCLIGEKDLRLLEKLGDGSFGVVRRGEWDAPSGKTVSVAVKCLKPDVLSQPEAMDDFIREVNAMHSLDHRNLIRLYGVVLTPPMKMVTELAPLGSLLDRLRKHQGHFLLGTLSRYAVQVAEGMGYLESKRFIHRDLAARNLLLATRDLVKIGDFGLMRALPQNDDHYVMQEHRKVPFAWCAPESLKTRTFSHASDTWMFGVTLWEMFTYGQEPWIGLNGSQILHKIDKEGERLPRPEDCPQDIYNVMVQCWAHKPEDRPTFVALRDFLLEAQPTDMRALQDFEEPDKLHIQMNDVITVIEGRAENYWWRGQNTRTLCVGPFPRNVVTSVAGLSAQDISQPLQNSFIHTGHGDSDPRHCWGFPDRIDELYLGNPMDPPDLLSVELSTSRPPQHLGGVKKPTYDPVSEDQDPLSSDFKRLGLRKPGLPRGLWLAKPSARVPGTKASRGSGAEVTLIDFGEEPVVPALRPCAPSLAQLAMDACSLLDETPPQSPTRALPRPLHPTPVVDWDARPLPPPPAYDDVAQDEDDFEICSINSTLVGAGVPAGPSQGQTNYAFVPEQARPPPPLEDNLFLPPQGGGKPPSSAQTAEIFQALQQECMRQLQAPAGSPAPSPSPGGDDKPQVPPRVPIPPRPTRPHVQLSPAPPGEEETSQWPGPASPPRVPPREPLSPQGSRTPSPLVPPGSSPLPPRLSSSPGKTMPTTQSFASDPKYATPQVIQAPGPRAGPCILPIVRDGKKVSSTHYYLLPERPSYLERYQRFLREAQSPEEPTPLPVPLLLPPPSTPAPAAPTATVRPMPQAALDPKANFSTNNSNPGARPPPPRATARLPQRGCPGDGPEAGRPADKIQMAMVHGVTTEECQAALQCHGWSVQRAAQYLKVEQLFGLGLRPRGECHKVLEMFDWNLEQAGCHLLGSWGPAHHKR

Calls of active or inactive are those of the source. No cut-off for these calls is given here.

Jupiter microtubule associated homolog 2 (Homo sapiens), sequence (Q9H910 whole entry): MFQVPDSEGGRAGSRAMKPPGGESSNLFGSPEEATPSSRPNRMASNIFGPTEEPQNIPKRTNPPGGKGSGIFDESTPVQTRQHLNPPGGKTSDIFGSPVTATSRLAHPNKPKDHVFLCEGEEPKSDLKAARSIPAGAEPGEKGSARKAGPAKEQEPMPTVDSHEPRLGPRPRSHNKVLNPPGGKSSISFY
V-type proton ATPase subunit B, brain isoform (Homo sapiens), sequence (P21281 whole entry, canonical isoform): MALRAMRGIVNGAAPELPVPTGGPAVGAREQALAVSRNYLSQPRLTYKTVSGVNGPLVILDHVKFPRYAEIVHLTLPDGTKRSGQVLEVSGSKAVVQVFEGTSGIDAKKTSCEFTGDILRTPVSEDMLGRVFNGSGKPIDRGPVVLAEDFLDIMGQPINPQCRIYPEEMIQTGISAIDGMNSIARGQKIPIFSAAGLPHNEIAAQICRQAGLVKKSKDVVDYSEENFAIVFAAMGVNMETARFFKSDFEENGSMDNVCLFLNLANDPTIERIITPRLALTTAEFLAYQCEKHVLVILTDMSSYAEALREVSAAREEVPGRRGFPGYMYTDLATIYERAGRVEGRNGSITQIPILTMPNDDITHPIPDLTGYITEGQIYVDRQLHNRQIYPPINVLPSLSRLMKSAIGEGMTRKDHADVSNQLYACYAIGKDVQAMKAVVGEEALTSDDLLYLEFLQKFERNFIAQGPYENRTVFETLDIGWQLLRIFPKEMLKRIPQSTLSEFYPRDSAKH
Aldehyde dehydrogenase X, mitochondrial (Homo sapiens), sequence (P30837 whole entry): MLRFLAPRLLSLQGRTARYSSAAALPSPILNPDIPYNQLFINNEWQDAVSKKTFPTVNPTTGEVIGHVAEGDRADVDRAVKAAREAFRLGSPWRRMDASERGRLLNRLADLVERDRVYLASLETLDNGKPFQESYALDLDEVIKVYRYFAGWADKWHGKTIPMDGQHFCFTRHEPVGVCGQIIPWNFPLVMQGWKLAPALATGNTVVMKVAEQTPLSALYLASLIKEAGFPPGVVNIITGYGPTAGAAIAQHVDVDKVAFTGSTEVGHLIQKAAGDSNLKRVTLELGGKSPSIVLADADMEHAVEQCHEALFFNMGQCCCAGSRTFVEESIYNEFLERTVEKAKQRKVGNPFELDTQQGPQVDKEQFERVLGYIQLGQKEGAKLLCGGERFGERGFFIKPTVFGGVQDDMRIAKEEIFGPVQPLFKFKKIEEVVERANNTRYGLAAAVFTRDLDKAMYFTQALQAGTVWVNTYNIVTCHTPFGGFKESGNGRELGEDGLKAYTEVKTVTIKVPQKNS
Ketosamine-3-kinase (Homo sapiens), sequence (Q9HA64 whole entry): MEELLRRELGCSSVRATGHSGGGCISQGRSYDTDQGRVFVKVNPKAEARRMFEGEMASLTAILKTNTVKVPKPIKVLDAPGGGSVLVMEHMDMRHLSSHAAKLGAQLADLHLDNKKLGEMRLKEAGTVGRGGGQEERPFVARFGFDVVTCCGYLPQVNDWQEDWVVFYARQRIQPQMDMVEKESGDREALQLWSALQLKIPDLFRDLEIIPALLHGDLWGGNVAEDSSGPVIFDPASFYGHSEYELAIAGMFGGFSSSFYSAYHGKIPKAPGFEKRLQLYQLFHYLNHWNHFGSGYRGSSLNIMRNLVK
X antigen family member 1 (Homo sapiens), sequence (Q9HD64 whole entry): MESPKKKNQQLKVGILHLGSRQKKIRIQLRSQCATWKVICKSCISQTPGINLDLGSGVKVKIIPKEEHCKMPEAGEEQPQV

For `C=CC(=O)Nc1ccccc1Nc1nc(Nc2ccc(N3CCN(CCOCCOCCOCCNC(=O)CCCC[C@@H]4SC[C@@H]5NC(=O)N[C@@H]54)CC3)cc2)ncc1Cl`, the outcome in test [1], in test [2], in test [3], in [4], in [5] and in [6] was Active. For the same compound, the outcome in [7], in test [8], in test [9], in test [10], in test [11] and in test [12] was Active. Moreover, the result (in test [13]; with NCI-H23 [14]; in test [15]; in test [16]; in test [17]; in [18]) was Active. Besides, the result in [19], in [20], in [21], in [22], in test [23] and in test [24] was Active. The outcome (in [25]; at Gelsolin (Homo sapiens)) was Active.
For `COc1cc(O)c2c(c1)/C=C/C[C@H](O)[C@H](O)C(=O)/C=C\C[C@H](C)OC2=O`, the Activity amounted to 34% in test [26] and 4.2% in test [28]. In addition, in the test with NCI-H23 [27], the result was Active.
`C=CC(=O)Nc1ccccc1Nc1nc(Nc2ccc(N3CCN(C)CC3)cc2)ncc1Cl` came in with an inhibition in test [29] of 45.1%.

The term inhibition denotes the drop in the measured response relative to a control, in per cent.
